Experimental data taken from publication PMC11170630 (ACS Omega, 2024).

Assays:
HCT-116 cells = assay: MTT anticancer assay on colorectal cancer cell line HCT-116; type: cell-based, human; conditions: for SI (selectivity index): HCT-116 cells over normal colonocytes; for IC50: Homo sapiens, HCT-116, 72 h, read-out: IC50 HCT-116, MTT, 72 h, mean ± SEM
How it was run: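 MTT viability assay on human colorectal carcinoma HCT-116 cells exposed to test compounds. Data are mean ± SEM of three measurements. Differences between treatments were tested by one-way ANOVA with Tukey's test, with significance at p < 0.05.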

normal colonocyte = assay: MTT cytotoxicity on normal colonic epithelial cells; type: cell-based, rat; conditions: concentration at 100% cell viability (safe dose), 72 h, mean ± SEM
How it was run: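 Normal colonic epithelial cells were isolated by the Follmann & Birkner method, with modifications. Cytotoxicity of test compounds on these colonocytes was measured by MTT assay to define safe concentrations. Data are mean ± SEM of three measurements. Differences were tested by one-way ANOVA with Tukey's test, with significance at p < 0.05.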

HCT-116 cell line = conditions: read-out: IC50 cytotoxicity HCT-116 cell line; cited from earlier work

Row | IC50 (HCT-116 cells) [µM] | Structure (SMILES) | SI (selectivity index) (HCT-116 cells) | EC100 normal colonocyte (normal colonocyte) [µM] | fold lower anticancer activity than compound 20 (HCT-116 cells; HCT-116 IC50, compared to 20) [fold] | IC50 (HCT-116 cell line) [µM]
1 | 0.135 ± 0.009 | O=c1c(Cc2ccccc2)nc2ccccc2n1Cc1cn(-c2ccc(I)cc2)nn1 [Compound 15] | 3.244 | 0.103 ± 0.008 |  | 
2 | 0.222 | O=c1c(Cc2ccccc2)nc2ccccc2n1Cc1cn(-c2ccc(O)cc2)nn1 [Compound 16] | 5.000 | 0.556 ± 0.031 |  | 
3 | 0.114 ± 0.001 | O=C(O)CNC(=O)c1ccc(-n2cc(Cn3c(=O)c(Cc4ccccc4)nc4ccccc43)nn2)cc1 [Compound 17] | 3.263 | 0.169 ± 0.036 |  | 
4 | 0.218 | CC(=O)c1ccc(-n2cc(Cn3c(=O)c(Cc4ccccc4)nc4ccccc43)nn2)cc1 [Compound 18] | 10.633 | 0.212 ± 0.010 |  | 
5 | 0.331 ± 0.004 | CC(=O)NS(=O)(=O)c1ccc(-n2cc(Cn3c(=O)c(Cc4ccccc4)nc4ccccc43)nn2)cc1 [Compound 19] | 1.211 | 0.150 ± 0.015 | 4.6 | 
6 | 0.761 ± 0.05 | COc1cccc2c1C(=O)c1c(O)c3c(c(O)c1C2=O)C[C@@](O)(C(=O)CO)C[C@@H]3O[C@H]1C[C@H](N)[C@H](O)[C@H](C)O1 [DOX, doxorubicin, reference compound] | 0.357 | 0.074 ± 0.008 |  | 9.63
7 |  | CNC(=O)c1cc(Oc2ccc(NC(=O)Nc3ccc(Cl)c(C(F)(F)F)c3)cc2)ccn1 [sorafenib] |  |  |  | 9.4
